We go through 20 compounds from ChEMBL document CHEMBL4325887, “Lipophilic Permeability Efficiency Reconciles the Opposing Roles of Lipophilicity in Membrane Permeability and Aqueous Solubility” (J Med Chem, 2018).

The structures appear in SMILES notation. Values after ≈ are worked out from the molar mass of the structure shown. Where a SMILES comes first, the peptide text is derived from it. [ ]: non-standard residue; d: D form. NMeY = CN[C@@H](Cc1ccc(O)cc1)C(=O)O; NMeF = CN[C@@H](Cc1ccccc1)C(=O)O; dNMeF = CN[C@H](Cc1ccccc1)C(=O)O; NMeA = CN[C@@H](C)C(=O)O; dNMeA = CN[C@H](C)C(=O)O; Sar = CNCC(=O)O

Data set [1] can be described thus: Apparent permeability in low-efflux MDCK2 cells at 2 uM by lucifer yellow dye-based UPLC-MS analysis. The following applies: dog, MDCK. Type of data set: ADME, cell-based, Canis lupus familiaris, MDCK-II.
The nature of data set [2]: Thermodynamic aqueous solubility of compound in pH 7.4 PBS by UPLC-MS analysis. It is filed as physicochemical. As to conditions: PBS pH 7.4, pH 7.4; read-out: Therm_solubility.
A short description of data set [3]: 1,9-decadiene/aqueous buffer solution partition coefficient, log D of the compound in PBS at pH 7.4 by shake flask method. It is filed as physicochemical.
Data set [4] can be described thus: Apparent permeability in human Caco2 cells. It is filed as ADME, cell-based. The following applies: Caco-2. In a few lines: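 Apical-to-basolateral permeation (Papp, ×10-6 cm/s) was measured in quadruplicate. Compound was quantified by selected-mass UPLC-MS.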
A short description of data set [5]: Apparent permeability of compound in pH 7.4 PBS after 16 hrs by PAMPA assay. It is filed as ADME. (In general: PAMPA measures passive passage across an artificial lipid membrane.)

As a reminder, the Papp is a coefficient for how fast a substance crosses the barrier. Consider `CC[C@@H]1NC(=O)[C@H](CC(C)C)N(C)C(=O)[C@H](CC)N(C)C(=O)[C@H](CC(C)C)N(C)C(=O)[C@H](CC(C)C)N(C)C(=O)[C@@H](C)NC(=O)[C@H](C)NC(=O)[C@H](CC(C)C)N(C)C(=O)[C@H](C(C)C)NC(=O)[C@H](CC(C)C)N(C)C(=O)CN(C)C1=O`, for which the apparent permeability (Papp) at 2 µM in data set [1] was found to be 2.7 ×10⁻⁶ cm/s. Also, the solubility thermodynamic in data set [2] came out at 10 µM (≈ 11.3 µg/mL). This compound returned a logD hydrocarbon water in data set [3] of 3.64.
`CC[C@H]1OC(=O)[C@H](C)[C@@H](O[C@H]2C[C@@](C)(OC)[C@@H](O)[C@H](C)O2)[C@H](C)[C@@H](O[C@@H]2O[C@H](C)C[C@H](N(C)C)[C@H]2O)[C@](C)(O)C[C@@H](C)C(=O)[C@H](C)[C@@H](O)[C@]1(C)O` [ERYTHROMYCIN] displayed a logD hydrocarbon water in data set [3] of -3.9. In addition, in data set [4], the apparent permeability (Papp) lay in the range of 1 to 3 ×10⁻⁶ cm/s.
`C/C=C/C[C@@H](C)[C@@H](O)[C@H]1C(=O)N[C@@H]([C@@H](C)O)C(=O)N(C)CC(=O)N(C)[C@@H](CC(C)C)C(=O)N[C@@H](C(C)C)C(=O)N(C)[C@@H](CC(C)C)C(=O)N[C@@H](C)C(=O)N[C@H](C)C(=O)N(C)[C@@H](CC(C)C)C(=O)N(C)[C@@H](CC(C)C)C(=O)N(C)[C@@H](C(C)C)C(=O)N1C`: the Papp at 2 µM in data set [1] was 0.5 ×10⁻⁶ cm/s. Further, in data set [2], the solubility thermodynamic came to 33 µM (≈ 40.2 µg/mL). In data set [3], the logD hydrocarbon water was 2.43.
With `CC[C@H](C)[C@@H]1NC(=O)[C@H](Cc2ccccc2)N(C)C(=O)[C@H](Cc2ccccc2)NC(=O)CN(C)C(=O)[C@@H]2CCCN2C(=O)[C@@H](Cc2ccccc2)N(C)C(=O)[C@H](CC(C)C)NC1=O` (cyclo(F[NMeF]IL[dNMeF]P[Sar])), the Papp at 16 h in data set [5] worked out at 2.3 ×10⁻⁶ cm/s. Also, in data set [2], the solubility thermodynamic came to 2.3 µM (≈ 1.99 µg/mL). This compound displayed a logD hydrocarbon water in data set [3] of 2.13.
For the compound `CC(C)C[C@@H]1NC(=O)[C@H](C)NC(=O)[C@H](Cc2ccc(O)cc2)N(C)C(=O)[C@H](Cc2ccccc2)NC(=O)CN(C)C(=O)[C@@H]2CCCN2C(=O)[C@@H](Cc2ccccc2)N(C)C1=O` (cyclo(AL[dNMeF]P[Sar]F[NMeY])), the apparent permeability coefficient (Papp) at 16 h in data set [5] was determined as 0.2 ×10⁻⁶ cm/s. The solubility thermodynamic in data set [2] worked out at 10 µM (≈ 8.38 µg/mL). The compound further displayed a logD hydrocarbon water in data set [3] of -2.44.
Regarding `CC[C@H]1OC(=O)[C@H](C)[C@@H](O[C@H]2C[C@@](C)(OC)[C@@H](O)[C@H](C)O2)[C@H](C)[C@@H](O[C@@H]2O[C@H](C)C[C@H](N(C)C)[C@H]2O)[C@](C)(OC)C[C@@H](C)C(=O)[C@H](C)[C@@H](O)[C@]1(C)O` [CLARITHROMYCIN], in data set [4], the Papp was above 10 ×10⁻⁶ cm/s.
Turning to `C/C=C/C[C@@H](C)[C@@H](OC(C)=O)[C@H]1C(=O)N[C@@H](CC)C(=O)N(C)CC(=O)N(C)[C@@H](CC(C)C)C(=O)N[C@@H](C(C)C)C(=O)N(C)[C@@H](CC(C)C)C(=O)N[C@@H](C)C(=O)N[C@H](C)C(=O)N(C)[C@@H](CC(C)C)C(=O)N(C)[C@@H](CC(C)C)C(=O)N(C)[C@@H](C(C)C)C(=O)N1C`, the solubility thermodynamic in data set [2] turned out to be 0.005 µM (≈ 0.00622 µg/mL). The compound further returned a logD hydrocarbon water in data set [3] of 4.14.
Turning to `C/C=C/C[C@@H](C)[C@@H](O)[C@H]1C(=O)N[C@@H](C(C)C)C(=O)N(C)CC(=O)N(C)[C@@H](CC(C)C)C(=O)N[C@@H](C(C)C)C(=O)N(C)[C@@H](CC(C)C)C(=O)N[C@@H](C)C(=O)N[C@H](C)C(=O)N(C)[C@@H](CC(C)C)C(=O)N(C)[C@@H](CC(C)C)C(=O)N(C)[C@@H](C(C)C)C(=O)N1C`, the Papp at 2 µM in data set [1] amounted to 0.7 ×10⁻⁶ cm/s. The solubility thermodynamic in data set [2] amounted to 0.12 µM (≈ 0.146 µg/mL). The compound further registered a logD hydrocarbon water in data set [3] of 3.86.
Take `CC[C@H](C)[C@@H]1NC(=O)[C@H](Cc2ccc(O)cc2)N(C)C(=O)[C@H](C)NC(=O)CN(C)C(=O)[C@@H]2CCCN2C(=O)[C@@H](Cc2ccccc2)N(C)C(=O)[C@H](CC(C)C)NC1=O` (cyclo(A[NMeY]IL[dNMeF]P[Sar])): in data set [2], the solubility thermodynamic is 17 µM (≈ 13.7 µg/mL). Moreover, in data set [3], the logD hydrocarbon water is -1.78.
The matching figures for `CC[C@H](C)[C@@H]1NC(=O)[C@H](Cc2ccc(O)cc2)N(C)C(=O)[C@H](Cc2ccccc2)NC(=O)CN(C)C(=O)[C@@H]2CCCN2C(=O)[C@@H](Cc2ccccc2)N(C)C(=O)[C@H](CC(C)C)NC1=O` [CORDYHEPTAPEPTIDE A] (cyclo(F[NMeY]IL[dNMeF]P[Sar])): 0.45 µM (≈ 0.396 µg/mL) and -0.13.
For the compound `CC[C@H]1OC(=O)[C@H](C)[C@@H](O[C@H]2C[C@@](C)(OC)[C@@H](O)[C@H](C)O2)[C@H](C)[C@@H](O[C@@H]2O[C@H](C)C[C@H](N(C)C)[C@H]2O)[C@](C)(O)C[C@@H](C)/C(=N/OCOCCOC)[C@H](C)[C@@H](O)[C@]1(C)O`, the Papp in data set [4] is above 10 ×10⁻⁶ cm/s.
Turning to `C/C=C/C[C@@H](C)[C@H]1OC(=O)[C@H](C(C)C)N(C)C(=O)[C@H](CC(C)C)N(C)C(=O)[C@H](CC(C)C)N(C)C(=O)[C@@H](C)NC(=O)[C@H](C)NC(=O)[C@H](CC(C)C)N(C)C(=O)[C@H](C(C)C)NC(=O)[C@H](CC(C)C)N(C)C(=O)CN(C)C(=O)[C@H](CC)NC(=O)[C@H]1NC`, the solubility thermodynamic in data set [2] turned out to be 2.2 µM (≈ 2.65 µg/mL). The compound further displayed a logD hydrocarbon water in data set [3] of 2.61.
Consider `CC[C@H](C)[C@@H]1NC(=O)[C@H](C)N(C)C(=O)[C@H](Cc2ccccc2)NC(=O)CN(C)C(=O)[C@@H]2CCCN2C(=O)[C@@H](Cc2ccccc2)N(C)C(=O)[C@H](CC(C)C)NC1=O` (cyclo(F[NMeA]IL[dNMeF]P[Sar])), for which the apparent permeability (Papp) at 16 h in data set [5] amounted to 5.9 ×10⁻⁶ cm/s. Also, the solubility thermodynamic in data set [2] was 16 µM (≈ 12.6 µg/mL). Further, the logD hydrocarbon water in data set [3] turned out to be 0.71.
Take `CC[C@H](C)[C@@H]1NC(=O)[C@H](Cc2ccc(O)cc2)N(C)C(=O)[C@H](Cc2ccccc2)NC(=O)CN(C)C(=O)[C@@H]2CCCN2C(=O)[C@@H](C)N(C)C(=O)[C@H](CC(C)C)NC1=O` (cyclo(F[NMeY]IL[dNMeA]P[Sar])): the apparent permeability coefficient (Papp) at 16 h in data set [5] turned out to be 1.3 ×10⁻⁶ cm/s. The compound also showed a logD hydrocarbon water in data set [3] of -1.71.
On to `CC[C@H]1OC(=O)[C@H](C)[C@@H](O[C@H]2C[C@@](C)(OC)[C@@H](O)[C@H](C)O2)[C@H](C)[C@@H](O[C@@H]2O[C@H](C)C[C@H](N(C)C)[C@H]2O)[C@](C)(O)C[C@@H](C)CN(C)[C@H](C)[C@@H](O)[C@]1(C)O` [AZITHROMYCIN], for which the Papp in data set [4] was 1 to 3 ×10⁻⁶ cm/s.
On to `CC[C@H](C)[C@@H]1NC(=O)[C@H](Cc2ccc(O)cc2)N(C)C(=O)[C@H](Cc2ccccc2)NC(=O)CN(C)C(=O)[C@@H]2CCCN2C(=O)[C@@H](Cc2ccccc2)N(C)C(=O)[C@H](C)NC1=O` (cyclo(A[dNMeF]P[Sar]F[NMeY]I)), for which the solubility thermodynamic in data set [2] is 9 µM (≈ 7.54 µg/mL). Also, in data set [3], the logD hydrocarbon water was -1.52.
With `CC[C@@H]1NC(=O)[C@H](CC(C)C)N(C)C(=O)[C@H](C(C)C)N(C)C(=O)[C@H](CC(C)C)N(C)C(=O)[C@H](CC(C)C)N(C)C(=O)[C@@H](C)NC(=O)[C@H](C)NC(=O)[C@H](CC(C)C)N(C)C(=O)[C@H](C(C)C)NC(=O)[C@H](CC(C)C)N(C)C(=O)CN(C)C1=O`, in data set [1], the Papp at 2 µM was determined as 1.8 ×10⁻⁶ cm/s. In data set [2], the solubility thermodynamic was 22 µM (≈ 25.2 µg/mL). Besides, the logD hydrocarbon water in data set [3] was found to be 3.94.
In the case of `C/C=C/C[C@@H](C)[C@@H](O)[C@H]1C(=O)N[C@@H](C)C(=O)N(C)CC(=O)N(C)[C@@H](CC(C)C)C(=O)N[C@@H](C(C)C)C(=O)N(C)[C@@H](CC(C)C)C(=O)N[C@@H](C)C(=O)N[C@H](C)C(=O)N(C)[C@@H](CC(C)C)C(=O)N(C)[C@@H](CC(C)C)C(=O)N(C)[C@@H](C(C)C)C(=O)N1C`, the Papp at 2 µM in data set [1] worked out at 1.4 ×10⁻⁶ cm/s. In addition, in data set [2], the solubility thermodynamic was 27 µM (≈ 32.1 µg/mL). The same compound returned a logD hydrocarbon water in data set [3] of 3.18.
For `CC[C@H](C)[C@@H]1NC(=O)[C@H](Cc2ccc(O)cc2)N(C)C(=O)[C@H](Cc2ccccc2)NC(=O)CN(C)C(=O)[C@H](C)N(C)C(=O)[C@@H](Cc2ccccc2)N(C)C(=O)[C@H](CC(C)C)NC1=O` (cyclo(F[NMeY]IL[dNMeF][NMeA][Sar])), the Papp at 16 h in data set [5] amounted to 7.8 ×10⁻⁶ cm/s. The solubility thermodynamic in data set [2] came out at 37 µM (≈ 32.1 µg/mL). In data set [3], this compound showed a logD hydrocarbon water of 0.92.
The matching figures for `CC(C)C[C@@H]1NC(=O)[C@H](C(C)C)NC(=O)[C@H](Cc2ccc(O)cc2)N(C)C(=O)[C@H](Cc2ccccc2)NC(=O)CN(C)C(=O)[C@@H]2CCCN2C(=O)[C@@H](Cc2ccccc2)N(C)C1=O` [Cordyheptapeptide C]: 1.9 ×10⁻⁶ cm/s, 2.7 µM (≈ 2.34 µg/mL) and -0.43.
